Measurements as given in ChEMBL document CHEMBL1125545, “4-Methyl-3-(arylsulfonyl)furoxans: a new class of potent inhibitors of platelet aggregation” (J Med Chem, 1992).

Species on record: Homo sapiens
Assay: Inhibition of arachidonic acid (AA) induced human platelet aggregation.
Format: functional
How it was run: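 Human PRP (pH 7.6; 200g, 15 min at room temperature) with platelet counts matched. Compound in DMSO-ethanol given 5 min before 1 mM arachidonic acid, with a solvent control. Aggregation followed by Born light-transmission aggregometry, IC50 derived from the aggregation traces. At least four repeats, each with platelets from a different donor.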

IC50: 1000 nM
Substance: SODIUM NITROPRUSSIDE
